Measurements taken from ChEMBL document CHEMBL1126286, “Oral hypoglycemic agents. Pyrimido[1,2-a]indoles and related compounds” (1992).

How the values were obtained:
Assay type in all cases: functional
Rattus norvegicus [1] = test: Hypoglycemic activity was tested in rats at a standard dose of 100 mg/kg and calculated as percent of vehicle control after 4 hours (six rats per group)
In short: (§1)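 Fed male Sprague-Dawley CD rats (280-320 g), six per group, 100 mg/kg po as solution in water or suspension in 0.5% carboxymethylcellulose (1 mL/kg); parallel vehicle controls. Tail-vein blood (0.3 mL) taken 2 and 4 h post-dose into EDTA and Trasylol; plasma glucose by glucose oxidase-peroxidase, expressed as percent of vehicle control; Student-Newman-Keuls test for significance.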

Rattus norvegicus [2] = test: Hypoglycemic activity was tested in rats at a standard dose of 100 mg/kg and calculated as percent of vehicle control after 2 hours (six rats per group); in short: as §1
Rattus norvegicus [3] = species on record: Rattus norvegicus; test: Potency to dissociate hypoglycemic activity relative to compound 38
In short: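 Three-point oral dose-response in fed male Sprague-Dawley CD rats, eight per group, with the reference standard run alongside; 10, 30 and 100 mg/kg po (some studies 10, 20, 50 mg/kg). Rats exsanguinated by decapitation at 4 h; blood into EDTA and Trasylol, plasma glucose by glucose oxidase-peroxidase; potency relative to standard.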

SMILES	Blood glucose (Rattus norvegicus [1]) [%]	Blood glucose (Rattus norvegicus [2]) [%]	Relative potency (Rattus norvegicus [3])	Blood glucose (Rattus norvegicus [1]; 100 mg/kg) [%]	Blood glucose (Rattus norvegicus [2]; 100 mg/kg) [%]
CC1(C)CN=C2N(C1)c1ccccc1C2(N)c1ccccc1.Cl.Cl (stereo unspecified)	68	78	0.9		
Cl.Cl.NC1(c2ccccc2)C2=NCCCN2c2ccccc21 (stereo unspecified)	93	84	0.47		
Cl.Cl.OC1(c2ccccc2)C2=NCC3(CCNCC3)CN2c2ccccc21 (stereo unspecified)	92	102			
CC1(C)CN=C2N(C1)c1ccccc1C2(NC(=O)c1ccccc1)c1ccccc1.Cl (stereo unspecified)	116	104			
CCCCC1(O)C2=NCC3(CCCCC3)CN2c2ccccc21.Cl (stereo unspecified)	68	60	3.69		
C=CCC1(O)C2=NCC(C)(C)CN2c2ccccc21.Cl (stereo unspecified)	74	86			
CC1(C)CN=C2N(C1)c1ccccc1C2(O)C1CC1.Cl (stereo unspecified)	81	83	0.11		
CCC1(O)C2=NCC(C)(C)CN2c2ccccc21.Cl (stereo unspecified)	93	89			
CC(C)(C)CC1(O)C2=NCC(C)(C)CN2c2ccccc21.Cl (stereo unspecified)	81	68	0.65		
CC1(C)CN=C2N(C1)c1ccccc1C2(NS(C)(=O)=O)c1ccccc1.Cl (stereo unspecified)	67	76	0.04		
CCCC(=O)NC1(c2ccccc2)C2=NCC(C)(C)CN2c2ccccc21.Cl (stereo unspecified)	77	101			
CCCCC1(O)C2=NCC(C)(C)CN2c2ccccc21.Cl (stereo unspecified)	67	58			
Cl.OC1(c2ccc3ccccc3c2)C2=NCCCN2c2ccccc21 (stereo unspecified)	64	88	0.01		
Cl.OC1(c2ccccc2)C2=NCCCN2c2ccccc21 (stereo unspecified)	82	86	0.52		
Cl.OC1(CC2CCCCC2)C2=NCCCN2c2ccccc21 (stereo unspecified)	81	77	0.12		
CC(C)CC1(O)C2=NCCCN2c2ccccc21.Cl (stereo unspecified)	86	79			
CCOCCCCC1(O)C2=NCCCN2c2ccccc21.Cl (stereo unspecified)	96	100			
COCC(C)CC1(O)C2=NCCCN2c2ccccc21.Cl (stereo unspecified)	98	94			
CC1(C)CN=C2N(C1)c1ccccc1C2(O)c1ccccc1.Cl (stereo unspecified)	75	90	1		
COCC(C)CC1(O)C2=NCC(C)(C)CN2c2ccccc21.Cl (stereo unspecified)	72	73	0.47		
CC(=O)NC1(c2ccccc2)C2=NCC3(CCCC3)CN2c2ccccc21.Cl (stereo unspecified)	90	99			
CC(C)CC1(O)C2=NCC(C)(C)CN2c2ccccc21.Cl (stereo unspecified)	77	88	0.69		
Cl.OCC#CC1(O)C2=NCCCN2c2ccccc21 (stereo unspecified)	94	94			
CC(=O)NC1(c2cccc(Cl)c2)C2=NCCCN2c2ccccc21.Cl (stereo unspecified)	85	89	0.5		

SMILES	Blood glucose (Rattus norvegicus [1]) [%]	Blood glucose (Rattus norvegicus [2]) [%]	Relative potency (Rattus norvegicus [3])	Blood glucose (Rattus norvegicus [1]; 100 mg/kg) [%]	Blood glucose (Rattus norvegicus [2]; 100 mg/kg) [%]
Cl.NC1(c2cccc(Cl)c2)C2=NCCCN2c2ccccc21 (stereo unspecified)	84	95			
COCCCCC1(O)C2=NCC(C)(C)CN2c2ccccc21.Cl (stereo unspecified)	87	79	0.05		
CCC(CC)CC1(O)C2=NCCCN2c2ccccc21.Cl (stereo unspecified)	68	82	0.86		
Cl.OC1(c2cccc(Cl)c2)C2=NCCCN2c2ccccc21 (stereo unspecified)	84	99			
CC(=O)NC1(c2ccccc2)C2=NCCCN2c2ccccc21.Cl (stereo unspecified)	75	76	0.03		
CCCCCCC1(O)C2=NCC(C)(C)CN2c2ccccc21.Cl (stereo unspecified)	107	103			
CC(C)CCC1(O)C2=NCC(C)(C)CN2c2ccccc21.Cl (stereo unspecified)	78	65			
COCCCCC1(O)C2=NCCCN2c2ccccc21.Cl (stereo unspecified)	87	86			
CCOCCCCC1(O)C2=NCC(C)(C)CN2c2ccccc21.Cl (stereo unspecified)	86	88			
Cl.OC1(c2ccccc2)C2=NCC3(CCCCCC3)CN2c2ccccc21 (stereo unspecified)	76	87	0.3		
Cl.OC1(c2ccccc2)C2=NCC3(CCCC3)CN2c2ccccc21 (stereo unspecified)	71	75	0.1		
CC(CCC1(O)C2=NCCCN2c2ccccc21)c1ccccc1.Cl (stereo unspecified)	88	99			
COC(C)CCC1(O)C2=NCCCN2c2ccccc21.Cl (stereo unspecified)	95	88			
Cc1ccc(S(=O)(=O)NC(=O)NC2(c3ccccc3)C3=NCC(C)(C)CN3c3ccccc32)cc1.Cl (stereo unspecified)	90	101			
CC(=O)NC1(c2ccccc2)C2=NCC(C)(C)CN2c2ccccc21.Cl (stereo unspecified)	77	85	0.03		
COC(C)CCC1(O)C2=NCC(C)(C)CN2c2ccccc21.Cl (stereo unspecified)	73	69	1.1		
CC1(C)CN=C2N(C1)c1ccccc1C2(O)CCCCOCc1ccccc1.Cl (stereo unspecified)	91	76			
CC(=O)NC1(c2ccc3ccccc3c2)C2=NCCCN2c2ccccc21.Cl (stereo unspecified)	100	104			
CC(=O)NC1(c2ccccc2)C2=NCCCCN2c2ccccc21.Cl (stereo unspecified)	73	86	0.13		
CC1(C)CN=C2N(C1)c1ccccc1C2(O)CC1CCCCC1.Cl (stereo unspecified)	84	79			
Cl.OC1(c2ccccc2)C2=NCC3(CCCCC3)CN2c2ccccc21 (stereo unspecified)			1.33	60	78
Cl.OC1(c2ccccc2)C2=NCC3(CCCCC3)CN2c2ccccc21 (single isomer, unassigned; (+))				69	82
Cl.OC1(c2ccccc2)C2=NCC3(CCCCC3)CN2c2ccccc21 (single isomer, unassigned; (-))				71	81
